Experimental data taken from ChEMBL document CHEMBL4689842, “EUbOPEN Chemogenomics Library wave 1” (2021).

Test system: U2OS
Experiment: Multiplex assay against U2OS
Format: toxicity, cell-based
Settings: human
How it was run: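 Per cents of healthy-nucleus cells form the tubulin, mitochondrial-mass and membrane-permeability phenotype values. Live cells were stained at seeding with Hoechst33342, BioTracker Green Microtubule Cytoskeleton Dye, MitoTracker Red and Annexin V Alexa Fluor 680. After compound addition they were imaged on a CQ1 microscope at 37°C and 5% CO2, and CellPathfinder machine-learning gating split them into Hoechst high-intensity objects or normal cells, normal cells into healthy, pyknosed or fragmented nuclei, and pyknosed cells into mitotic or apoptotic.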

[1] = 12 h, 1 µM, compound concentration 1 uM, replicate 1
[2] = 12 h, 1 µM, compound concentration 1 uM, replicate 2
[3] = 12 h, 10 µM, compound concentration 10 uM, replicate 1
[4] = 12 h, 10 µM, compound concentration 10 uM, replicate 2
[5] = 24 h, 1 µM, compound concentration 1 uM, replicate 1
[6] = 24 h, 1 µM, compound concentration 1 uM, replicate 2
[7] = 24 h, 10 µM, compound concentration 10 uM, replicate 1
[8] = 24 h, 10 µM, compound concentration 10 uM, replicate 2

SMILES: CCn1cc(-c2ccnc3[nH]c(-c4cccc(CN(C)C)c4)cc23)c(-c2ccc(NC(=O)N(C)C)cc2)n1 [GSK-1070916]
- Population Apoptotic (%) [1]: 25%
- Population Fragmented Nuclei (%) [1]: 4%
- Population Healthy Nuclei (%) [1]: 91%
- Population Hoechst High Intensity Objects (%) [1]: 2%
- Population Membrane Permeable-Phenotype (%) [1]: 28%
- Population Mitochondria Different-Phenotype (%) [1]: 17%
- Population Mitotic Cells (%) [1]: 75%
- Population Normal (%) [1]: 97%
- Population Pyknosed Nuclei (%) [1]: 3%
- Population Tubulin-Different-Phenotype (%) [1]: 24%
- Total Cell Count [1]: 141
- Population Apoptotic (%) [2]: 100%
- Population Fragmented Nuclei (%) [2]: 12%
- Population Healthy Nuclei (%) [2]: 86%
- Population Hoechst High Intensity Objects (%) [2]: 14%
- Population Membrane Permeable-Phenotype (%) [2]: 30%
- Population Mitochondria Different-Phenotype (%) [2]: 35%
- Population Mitotic Cells (%) [2]: 0%
- Population Normal (%) [2]: 85%
- Population Pyknosed Nuclei (%) [2]: 1%
- Population Tubulin-Different-Phenotype (%) [2]: 26%
- Total Cell Count [2]: 97
- Population Apoptotic (%) [3]: 50%
- Population Fragmented Nuclei (%) [3]: 12%
- Population Healthy Nuclei (%) [3]: 62%
- Population Hoechst High Intensity Objects (%) [3]: 9%
- Population Membrane Permeable-Phenotype (%) [3]: 32%
- Population Mitochondria Different-Phenotype (%) [3]: 44%
- Population Mitotic Cells (%) [3]: 49%
- Population Normal (%) [3]: 90%
- Population Pyknosed Nuclei (%) [3]: 24%
- Population Tubulin-Different-Phenotype (%) [3]: 99%
- Total Cell Count [3]: 207
- Population Apoptotic (%) [4]: 48%
- Population Fragmented Nuclei (%) [4]: 24%
- Population Healthy Nuclei (%) [4]: 48%
- Population Hoechst High Intensity Objects (%) [4]: 16%
- Population Membrane Permeable-Phenotype (%) [4]: 37%
- Population Mitochondria Different-Phenotype (%) [4]: 67%
- Population Mitotic Cells (%) [4]: 51%
- Population Normal (%) [4]: 83%
- Population Pyknosed Nuclei (%) [4]: 27%
- Population Tubulin-Different-Phenotype (%) [4]: 100%
- Total Cell Count [4]: 76
- Population Apoptotic (%) [5]: 38%
- Population Fragmented Nuclei (%) [5]: 6%
- Population Healthy Nuclei (%) [5]: 81%
- Population Hoechst High Intensity Objects (%) [5]: 2%
- Population Membrane Permeable-Phenotype (%) [5]: 15%
- Population Mitochondria Different-Phenotype (%) [5]: 27%
- Population Mitotic Cells (%) [5]: 61%
- Population Normal (%) [5]: 97%
- Population Pyknosed Nuclei (%) [5]: 12%
- Population Tubulin-Different-Phenotype (%) [5]: 15%
- Total Cell Count [5]: 141
- Population Apoptotic (%) [6]: 40%
- Population Fragmented Nuclei (%) [6]: 8%
- Population Healthy Nuclei (%) [6]: 83%
- Population Hoechst High Intensity Objects (%) [6]: 18%
- Population Membrane Permeable-Phenotype (%) [6]: 22%
- Population Mitochondria Different-Phenotype (%) [6]: 63%
- Population Mitotic Cells (%) [6]: 60%
- Population Normal (%) [6]: 81%
- Population Pyknosed Nuclei (%) [6]: 8%
- Population Tubulin-Different-Phenotype (%) [6]: 18%
- Total Cell Count [6]: 92
- Population Apoptotic (%) [7]: 65%
- Population Fragmented Nuclei (%) [7]: 13%
- Population Healthy Nuclei (%) [7]: 45%
- Population Hoechst High Intensity Objects (%) [7]: 16%
- Population Membrane Permeable-Phenotype (%) [7]: 50%
- Population Mitochondria Different-Phenotype (%) [7]: 85%
- Population Mitotic Cells (%) [7]: 34%
- Population Normal (%) [7]: 83%
- Population Pyknosed Nuclei (%) [7]: 40%
- Population Tubulin-Different-Phenotype (%) [7]: 98%
- Total Cell Count [7]: 216
- Population Apoptotic (%) [8]: 64%
- Population Fragmented Nuclei (%) [8]: 17%
- Population Healthy Nuclei (%) [8]: 36%
- Population Hoechst High Intensity Objects (%) [8]: 18%
- Population Membrane Permeable-Phenotype (%) [8]: 63%
- Population Mitochondria Different-Phenotype (%) [8]: 87%
- Population Mitotic Cells (%) [8]: 35%
- Population Normal (%) [8]: 81%
- Population Pyknosed Nuclei (%) [8]: 45%
- Population Tubulin-Different-Phenotype (%) [8]: 100%
- Total Cell Count [8]: 72

SMILES: COC(=N)c1nc2ccc3ncnc(Nc4ccc(OC)cc4F)c3c2s1
- Population Apoptotic (%) [1]: 36%
- Population Fragmented Nuclei (%) [1]: 9%
- Population Healthy Nuclei (%) [1]: 78%
- Population Hoechst High Intensity Objects (%) [1]: 8%
- Population Membrane Permeable-Phenotype (%) [1]: 17%
- Population Mitochondria Different-Phenotype (%) [1]: 25%
- Population Mitotic Cells (%) [1]: 63%
- Population Normal (%) [1]: 91%
- Population Pyknosed Nuclei (%) [1]: 12%
- Population Tubulin-Different-Phenotype (%) [1]: 27%
- Total Cell Count [1]: 162
- Population Apoptotic (%) [2]: 23%
- Population Fragmented Nuclei (%) [2]: 10%
- Population Healthy Nuclei (%) [2]: 75%
- Population Hoechst High Intensity Objects (%) [2]: 6%
- Population Membrane Permeable-Phenotype (%) [2]: 16%
- Population Mitochondria Different-Phenotype (%) [2]: 30%
- Population Mitotic Cells (%) [2]: 76%
- Population Normal (%) [2]: 93%
- Population Pyknosed Nuclei (%) [2]: 13%
- Population Tubulin-Different-Phenotype (%) [2]: 33%
- Total Cell Count [2]: 110
- Population Apoptotic (%) [3]: 37%
- Population Fragmented Nuclei (%) [3]: 2%
- Population Healthy Nuclei (%) [3]: 92%
- Population Hoechst High Intensity Objects (%) [3]: 1%
- Population Membrane Permeable-Phenotype (%) [3]: 10%
- Population Mitochondria Different-Phenotype (%) [3]: 19%
- Population Mitotic Cells (%) [3]: 62%
- Population Normal (%) [3]: 98%
- Population Pyknosed Nuclei (%) [3]: 5%
- Population Tubulin-Different-Phenotype (%) [3]: 25%
- Total Cell Count [3]: 190
- Population Fragmented Nuclei (%) [4]: 13%
- Population Healthy Nuclei (%) [4]: 77%
- Population Hoechst High Intensity Objects (%) [4]: 13%
- Population Membrane Permeable-Phenotype (%) [4]: 8%
- Population Mitochondria Different-Phenotype (%) [4]: 24%
- Population Normal (%) [4]: 86%
- Population Pyknosed Nuclei (%) [4]: 8%
- Population Tubulin-Different-Phenotype (%) [4]: 32%
- Total Cell Count [4]: 179
- Population Apoptotic (%) [5]: 28%
- Population Fragmented Nuclei (%) [5]: 5%
- Population Healthy Nuclei (%) [5]: 82%
- Population Hoechst High Intensity Objects (%) [5]: 5%
- Population Membrane Permeable-Phenotype (%) [5]: 17%
- Population Mitochondria Different-Phenotype (%) [5]: 22%
- Population Mitotic Cells (%) [5]: 71%
- Population Normal (%) [5]: 94%
- Population Pyknosed Nuclei (%) [5]: 12%
- Population Tubulin-Different-Phenotype (%) [5]: 44%
- Total Cell Count [5]: 219
- Population Apoptotic (%) [6]: 44%
- Population Fragmented Nuclei (%) [6]: 9%
- Population Hoechst High Intensity Objects (%) [6]: 8%
- Population Membrane Permeable-Phenotype (%) [6]: 12%
- Population Mitochondria Different-Phenotype (%) [6]: 27%
- Population Mitotic Cells (%) [6]: 55%
- Population Normal (%) [6]: 91%
- Population Pyknosed Nuclei (%) [6]: 7%
- Population Tubulin-Different-Phenotype (%) [6]: 39%
- Total Cell Count [6]: 118
- Population Fragmented Nuclei (%) [7]: 1%
- Population Healthy Nuclei (%) [7]: 96%
- Population Hoechst High Intensity Objects (%) [7]: 1%
- Population Membrane Permeable-Phenotype (%) [7]: 7%
- Population Mitochondria Different-Phenotype (%) [7]: 16%
- Population Normal (%) [7]: 98%
- Population Pyknosed Nuclei (%) [7]: 1%
- Population Tubulin-Different-Phenotype (%) [7]: 28%
- Total Cell Count [7]: 264
- Population Apoptotic (%) [8]: 75%
- Population Fragmented Nuclei (%) [8]: 11%
- Population Healthy Nuclei (%) [8]: 85%
- Population Hoechst High Intensity Objects (%) [8]: 7%
- Population Membrane Permeable-Phenotype (%) [8]: 10%
- Population Mitochondria Different-Phenotype (%) [8]: 34%
- Population Mitotic Cells (%) [8]: 25%
- Population Normal (%) [8]: 92%
- Population Pyknosed Nuclei (%) [8]: 3%
- Population Tubulin-Different-Phenotype (%) [8]: 32%
- Total Cell Count [8]: 222
